Laboratory results reported in ChEMBL document CHEMBL1122443, “Synthesis and antitumor evaluation of selected 5,6-disubstituted 1(2)H-indazole-4,7-diones” (1983).
Activity calls are given as the source filed them. The calls are words filed in the database; no cut-off is given here.

Key:
Mus musculus [1] = assay: Antitumor activity in CF1 mice bearing Ehrlich ascites carcinoma measured as ascites volume at 8 mg/kg; format: functional
Procedure, shortened: (§1)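 Male CF1 mice (22–25 g) received 2 × 10⁶ Ehrlich carcinoma cells ip on day 0. Dosing was ip daily on days 1–8, with sacrifice on day 9. Ascites fluid volume per mouse and ascrit (packed cell volume) were measured for each group. Vehicle was 0.05% Tween 80, or 5% absolute EtOH in 0.05% Tween 80, used for both compound and control. 6-Mercaptopurine was the positive control.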

Mus musculus [2] = assay: Antitumor activity in 6 CF1 mice bearing Ehrlich ascites carcinoma measured as survivors on day 9 at 8 mg/kg; 6/6; format: functional
Mus musculus [3] = assay: Antitumor activity in CF1 mice bearing Ehrlich ascites carcinoma measured as ascites volume at 5 mg/kg; format: functional; procedure, shortened: as §1
Mus musculus [4] = assay: Antitumor activity in CF1 mice bearing Ehrlich ascites carcinoma measured as percent ascrit packed cell volume at 5 mg/kg; format: functional; procedure, shortened: as §1
Mus musculus [5] = assay: Antitumor activity in CF1 mice bearing Ehrlich ascites carcinoma measured as percent ascrit packed cell volume at 3 mg/kg; format: functional; procedure, shortened: as §1
Mus musculus [6] = assay: Antitumor activity in CF1 mice bearing Ehrlich ascites carcinoma measured as percentage inhibition at 8 mg/kg; IA means inactive; format: functional, organism-based; parameters: dose 8 mg/kg
Procedure, shortened: (§2)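 Ehrlich ascites model in male CF1 mice (22–25 g): 2 × 10⁶ cells ip on day 0, ip dosing days 1–8, kill on day 9. Percent inhibition = 100 − [(treated volume × treated ascrit)/(control volume × control ascrit)]. Greater than 80% was taken as significant. Vehicle was 0.05% Tween 80, alone or with 5% absolute EtOH. 6-Mercaptopurine was the positive control.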

Mus musculus [7] = assay: Antitumor activity in CF1 mice bearing Ehrlich ascites carcinoma measured as ascites volume at 3 mg/kg; format: functional; procedure, shortened: as §1
Mus musculus [8] = assay: Antitumor activity in 6 CF1 mice bearing Ehrlich ascites carcinoma measured as survivors on day 9 at 5 mg/kg; 6/6; format: functional
Mus musculus [9] = assay: Antitumor activity in 6 CF1 mice bearing Ehrlich ascites carcinoma measured as survivors on day 9 at 3 mg/kg; 6/6; format: functional
Mus musculus [10] = assay: Antitumor activity in CF1 mice bearing Ehrlich ascites carcinoma measured as percent ascrit packed cell volume at 8 mg/kg; format: functional; procedure, shortened: as §1
Mus musculus [11] = assay: Antitumor activity in CF1 mice bearing Ehrlich ascites carcinoma measured as percentage inhibition at 3 mg/kg; format: functional; procedure, shortened: as §2
Mus musculus [12] = assay: Antitumor activity in CF1 mice bearing Ehrlich ascites carcinoma measured as percentage inhibition at 5 mg/kg; format: functional; procedure, shortened: as §2
Mus musculus [13] = assay: Average days survived for treated / average days survived for control at 1 (mg/kg); 10/9.2; format: functional
Mus musculus [14] = assay: Antitumor activity in CF1 mice bearing Ehrlich ascites carcinoma measured as percent ascrit packed cell volume at 1 mg/kg; format: functional
Procedure, shortened: (§3)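 CF1 male mice (22–25 g) were inoculated ip with 2 × 10⁶ Ehrlich cells on day 0 and treated ip on days 1–8 in 0.05% Tween 80 or 5% EtOH/0.05% Tween 80 vehicle. On day 9 the mice were sacrificed, and the ascrit (packed cell volume) of the ascites fluid was determined.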

Mus musculus [15] = assay: Antitumor activity in CF1 mice bearing Ehrlich ascites carcinoma measured as ascites volume at 10 mg/kg; format: functional
Procedure, shortened: (§4)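 Ehrlich ascites cells (2 × 10⁶) were implanted ip in male CF1 mice (22–25 g) on day 0. Dosing was ip on days 1–8 in 0.05% Tween 80 or 5% EtOH/0.05% Tween 80, with vehicle controls. Mice were killed on day 9, and ascites fluid volume per mouse was measured.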

Mus musculus [16] = assay: Antitumor activity in CF1 mice bearing Ehrlich ascites carcinoma measured as percentage inhibition at 10 mg/kg; IA= inactive; format: functional, organism-based; parameters: dose 10 mg/kg
Procedure, shortened: (§5)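 In the Ehrlich ascites model, male CF1 mice (22–25 g) received 2 × 10⁶ cells ip on day 0 and compound ip on days 1–8, with a vehicle of 0.05% Tween 80 ± 5% EtOH. Ascites volume and ascrit were taken on day 9. % inhibition = 100 − [(vol × ascrit, treated)/(vol × ascrit, control)], with >80% taken as significant.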

Mus musculus [17] = assay: Antitumor activity in CF1 mice bearing Ehrlich ascites carcinoma measured as survivors on day 9 at 1 mg/kg; 6/6; format: functional
Mus musculus [18] = assay: Antitumor activity in CF1 mice bearing Ehrlich ascites carcinoma measured as survivors on day 9 at 5 mg/kg; 6/6; format: functional
Mus musculus [19] = assay: Antitumor activity in CF1 mice bearing Ehrlich ascites carcinoma measured as percentage inhibition at 1 mg/kg; IA= inactive; format: functional, organism-based; parameters: dose 1 mg/kg; procedure, shortened: as §5
Mus musculus [20] = assay: Antitumor activity in CF1 mice bearing Ehrlich ascites carcinoma measured as survivors on day 9 at 8 mg/kg; 6/6; format: functional
Procedure, shortened: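 Male CF1 mice (22–25 g) were given 2 × 10⁶ Ehrlich carcinoma cells ip on day 0. Compounds were dosed ip on days 1–8 in 0.05% Tween 80 or in 5% absolute EtOH in 0.05% Tween 80, with vehicle-treated controls. Mice were killed on day 9, and ascites volume and ascrit (packed cell volume) were measured per mouse.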

Mus musculus [21] = assay: Antitumor activity in CF1 mice bearing Ehrlich ascites carcinoma measured as percent ascrit packed cell volume at 10 mg/kg; format: functional; procedure, shortened: as §3
Mus musculus [22] = assay: Antitumor activity in CF1 mice bearing Ehrlich ascites carcinoma measured as survivors on day 9 at 10 mg/kg; 6/6; format: functional
Mus musculus [23] = assay: Antitumor activity in CF1 mice bearing Ehrlich ascites carcinoma measured as percentage inhibition at 8 mg/kg; format: functional; procedure, shortened: as §5
Mus musculus [24] = assay: Antitumor activity in CF1 mice bearing Ehrlich ascites carcinoma measured as ascites volume at 1 mg/kg; format: functional; procedure, shortened: as §4
Mus musculus [25] = assay: Anti tumor activity in mice bearing lymphocytic leukemia P-388 at 1 mg/kg; format: functional
Procedure, shortened: (§6)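 Male BDF1 mice (20–23 g) were inoculated ip with 1 × 10⁶ P-388 leukemia cells on day 0. Compound was given ip once daily on days 1–14 in 0.05% Tween 80 vehicle, with a vehicle control group and 5-fluorouracil as positive control. Activity was scored as % T/C, average days survived treated/control, with >125% taken as significant.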

Mus musculus [26] = assay: Average days survived for treated / average days survived for control at 1 (mg/kg); 9.4/9.2; format: functional
Mus musculus [27] = assay: Antitumor activity in CF1 mice bearing Ehrlich ascites carcinoma measured as survivors on day 9 at 5 mg/kg; 5/5; format: functional
Mus musculus [28] = assay: Antitumor activity in CF1 mice bearing Ehrlich ascites carcinoma measured as percentage inhibition at 1 mg/kg; format: functional; procedure, shortened: as §5
Mus musculus [29] = assay: Antitumor activity in CF1 mice bearing Ehrlich ascites carcinoma measured as survivors on day 9 at 1 mg/kg; 5/6; format: functional
Mus musculus [30] = assay: Antitumor activity in CF1 mice bearing Ehrlich ascites carcinoma measured as survivors on day 9 at 10 mg/kg; 5/6; format: functional
Mus musculus [31] = assay: Average days survived for treated / average days survived for control at 5 (mg/kg); 8.8/9.2; format: functional
Mus musculus [32] = assay: Average days survived for treated / average days survived for control at 20 (mg/kg); 4.8/9.2; format: functional
Mus musculus [33] = assay: Average days survived for treated / average days survived for control at 1 (mg/kg); 9.6/9.2; format: functional
Mus musculus [34] = assay: Average days survived for treated / average days survived for control at 30 (mg/kg); 3.0/9.2; format: functional
Mus musculus [35] = assay: Anti tumor activity in mice bearing lymphocytic leukemia P-388 at 10 mg/kg; format: functional; procedure, shortened: as §6
Mus musculus [36] = assay: Anti tumor activity in mice bearing lymphocytic leukemia P-388 at 30 mg/kg; format: functional; procedure, shortened: as §6
Mus musculus [37] = assay: Anti tumor activity in mice bearing lymphocytic leukemia P-388 at 20 mg/kg; format: functional
Procedure, shortened: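 Male BDF1 mice (20–23 g) inoculated ip with 1 × 10⁶ P-388 lymphocytic leukemia cells on day 0. Test agents were given ip once daily on days 1–14, with 0.05% Tween 80 as vehicle for treated and control groups. Read-out is %T/C, the mean days survived by treated over control. Values above 125% were counted as significant. 5-Fluorouracil was the positive control.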

Mus musculus [38] = assay: Anti tumor activity in mice bearing lymphocytic leukemia P-388 at 5 mg/kg; format: functional; procedure, shortened: as §6
Mus musculus [39] = assay: Average days survived for treated / average days survived for control at 10 (mg/kg); 6.4/9.2; format: functional

Compound | ascites volume (Mus musculus [1]) [ml mouse-1] | ascites volume (Mus musculus [3]) [ml mouse-1] | packed cell volume (Mus musculus [4]) [%] | packed cell volume (Mus musculus [10]) [%] | inhibition in vivo at 5 mg/kg (Mus musculus [12]) [%] | packed cell volume (Mus musculus [14]) [%] | ascites volume (Mus musculus [15]) [ml mouse-1] | inhibition (Mus musculus [16]) | Survivors (Mus musculus [17]) | Survivors (Mus musculus [18]) | inhibition (Mus musculus [19]) | packed cell volume (Mus musculus [21]) [%] | ascites volume (Mus musculus [24]) [ml mouse-1] | T/C (Mus musculus [25]) [%] | Survivors (Mus musculus [30]) | other results
Cn1ncc2c1C(=O)C(Cl)=C(N)C2=O | 1.9 | 1 | 35.4 | 33.9 | 8.4 | – | – | – | – | – | – | – | – | – | – | Survivors (Mus musculus [2]): 6; packed cell volume (Mus musculus [5]): 44%; inhibition (Mus musculus [6]): inactive; ascites volume (Mus musculus [7]): 2 ml mouse-1; Survivors (Mus musculus [8]): 6; Survivors (Mus musculus [9]): 6; inhibition in vivo at 3 mg/kg (Mus musculus [11]): 25.3%
COC1=C(N2CC2)C(=O)c2cnn(C)c2C1=O | 0.32 | 0.7 | 34.6 | 36.2 | 39.4 | 39.8 | 2.2 | inactive | 6 | 6 | inactive | 30.7 | 4.2 | 109 | – | Average survival (days) (Mus musculus [13]): 10; Survivors (Mus musculus [20]): 6; Survivors (Mus musculus [22]): 6; inhibition in vivo at 8 mg/kg (Mus musculus [23]): 64.1%
CCCSC1=C(N2CC2)C(=O)c2cnn(C)c2C1=O | – | 0.88 | 37.8 | – | 78.5 | 37.2 | 1.5 | inactive | – | – | – | 39.4 | 0.26 | 102 | 5 | Average survival (days) (Mus musculus [26]): 9.4; Survivors (Mus musculus [27]): 5; inhibition in vivo at 1 mg/kg (Mus musculus [28]): 74.1%; Survivors (Mus musculus [29]): 5
Cn1ncc2c1C(=O)C(Cl)=C(N1CC1)C2=O | – | 2.5 | 41.4 | – | 5.8 | 35.2 | 3.4 | inactive | 6 | 6 | inactive | 37.3 | 2 | 107 | 5 | Average survival (days) (Mus musculus [31]): 8.8; Average survival (days) (Mus musculus [32]): 4.8; Average survival (days) (Mus musculus [33]): 9.6; Average survival (days) (Mus musculus [34]): 3; T/C (Mus musculus [35]): 70%; T/C (Mus musculus [36]): 33%; T/C (Mus musculus [37]): 52%; T/C (Mus musculus [38]): 96%; Average survival (days) (Mus musculus [39]): 6.4
